Source: article PMC3601785 (ACS medicinal chemistry letters, 2012)
Blank lines part the entries; values can stand above or below the compound they belong to.

Tests used:
[1] = pharmacokinetic analysis, single i.v. or i.p. dose; assay type: in vivo, male CD-1 mice; details: male, CD-1, mouse, plasma, other: intravenous (i.v.) or intraperitoneal (i.p.)
In short: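 Single dose given iv or ip to male CD-1 mice in 1:1:15 Cremophor:EtOH:phosphate-buffered saline. Plasma concentrations used to derive half-life, Cmax, C0 (maximum plasma concentration extrapolated to t = 0) and AUC extrapolated to infinity and normalized to dose in mg/kg.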

[2] = system: mitogen-and stress-activated kinase; details: cited from earlier work
p70 S6 kinase = details: cited from earlier work
Aurora B = details: [ATP] lower than in the RSK assay; cited from earlier work
aqueous solubility = assay type: physicochemical
PIM 3 = details: [ATP] lower than in the RSK assay; cited from earlier work
[3] = system: RSK biomarkers (peEF2, cyclin D1, phospho-motif) in MCF-7 cells; experiment: RSK biomarkers in PMA-stimulated MCF-7 cells by immunoblotting; assay type: cell-based, human; details: MCF-7 cells pre-treated with SL0101 (100 μM) or 7 (25 μM), then PMA
In short: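 MCF-7 cells pretreated with test compound (reference inhibitor 100 μM; analogue 25 μM) or vehicle, then treated with DMSO or the mitogen PMA. Lysates analysed by immunoblotting for RSK biomarkers, including eEF2 phosphorylation.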

MCF-7 cells = experiment: MCF-7 proliferation; assay type: cell-based, human
In short: (§1)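 Test compound added at time 0 at various concentrations. Proliferation read as cellular ATP content after 48 h of treatment. Values expressed as fold proliferation as a percentage of vehicle-treated cells. n = 3 experiments, each in quadruplicate, with SD and Student's t test against vehicle; for MCF-7, also against the reference inhibitor.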

MCF-10A cells = experiment: MCF-10A proliferation; assay type: cell-based; details: various concentrations, 48 h
In short: as §1

[4] = target: T1, purified, recombinant RSK2 (Homo sapiens, UniProt P51812); experiment: in vitro kinase assay, inhibition of purified recombinant RSK2; assay type: biochemical
[5] = target: T1, purified, recombinant RSK2; details: cited from earlier work

T1 sequence (P51812 whole entry, species assumed): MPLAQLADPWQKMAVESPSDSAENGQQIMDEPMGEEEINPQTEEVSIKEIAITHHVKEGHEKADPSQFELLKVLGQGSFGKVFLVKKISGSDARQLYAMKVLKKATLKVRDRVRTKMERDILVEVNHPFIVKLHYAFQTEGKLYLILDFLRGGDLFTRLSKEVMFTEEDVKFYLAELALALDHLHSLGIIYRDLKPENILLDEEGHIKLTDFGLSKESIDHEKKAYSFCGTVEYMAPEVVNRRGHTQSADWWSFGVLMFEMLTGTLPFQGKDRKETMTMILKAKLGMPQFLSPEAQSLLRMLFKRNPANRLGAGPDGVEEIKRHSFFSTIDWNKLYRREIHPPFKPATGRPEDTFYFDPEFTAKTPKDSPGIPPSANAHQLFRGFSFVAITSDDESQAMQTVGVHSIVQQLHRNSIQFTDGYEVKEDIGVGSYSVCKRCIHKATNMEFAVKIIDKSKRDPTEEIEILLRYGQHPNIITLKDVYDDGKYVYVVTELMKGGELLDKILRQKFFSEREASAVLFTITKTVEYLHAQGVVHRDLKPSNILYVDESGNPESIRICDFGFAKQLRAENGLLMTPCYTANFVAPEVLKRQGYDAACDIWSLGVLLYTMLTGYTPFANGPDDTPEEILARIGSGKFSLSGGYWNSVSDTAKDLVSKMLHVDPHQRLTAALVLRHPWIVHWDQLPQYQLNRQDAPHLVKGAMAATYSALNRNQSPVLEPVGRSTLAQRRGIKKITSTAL

half-life [1]: < 30 min
solubility (aqueous solubility; carrier of 1:1:15 Cremophor:EtOH:phosphate-buffered saline was required): limited solubility
Structure (SMILES): CC(=O)O[C@@H]1[C@@H](OC(C)=O)[C@@H](O)[C@H](Oc2c(-c3ccc(O)cc3)oc3cc(O)cc(O)c3c2=O)O[C@H]1C [SL0101]
inhibition of mitogen-and stress-activated kinase [2]: did not inhibit
inhibition of p70 S6 kinase (p70 S6 kinase): did not inhibit
inhibition of Aurora B (Aurora B): partially inhibit
inhibition of PIM 3 (PIM 3): partially inhibit
cyclin D1 levels [3]: decreased cyclin D1 levels
intensity of band at ~ 27 kDa, (Lys/Arg)XX(Lys/Arg)X(pSer/pThr) motif antibody [3]: intensity decreases
peEF2 levels compared to the PMA control [3]: increased peEF2 levels

solubility (aqueous solubility; aqueous solution): ≤ 25 µM
Structure (SMILES): CCC[C@@H]1O[C@@H](Oc2c(-c3ccc(O)cc3)oc3cc(O)cc(O)c3c2=O)[C@H](O)[C@H](OC(C)=O)[C@H]1OC(C)=O [compound 7]
ability to inhibit MCF-7 proliferation, fold better compared to SL0101 (1) (MCF-7 cells): 2 fold
inhibition of MCF-7 proliferation (MCF-7 cells; various concentrations, 48 h): inhibits MCF-7
inhibition of MCF-10A proliferation (MCF-10A cells): not MCF-10A proliferation
cyclin D1 levels [3]: decreased cyclin D1 levels
intensity of band at ~ 27 kDa, (Lys/Arg)XX(Lys/Arg)X(pSer/pThr) motif antibody [3]: intensity decreases
peEF2 levels compared to the PMA control [3]: increased peEF2 levels

change of RSK2 IC50 in comparison to the 5″-n-propyl analogue 3 [4]: doubled the IC50
Structure (SMILES): CCC[C@@H]1O[C@@H](Oc2c(-c3ccc(O)cc3)oc3cc(O)cc(O)c3c2=O)[C@H](OC(C)=O)[C@H](OC(C)=O)[C@H]1OC(C)=O [compound 8]

Structure (SMILES): CCC[C@@H]1O[C@@H](Oc2c(-c3ccc(O)cc3)oc3cc(O)cc(O)c3c2=O)[C@H](O)[C@H](O)[C@H]1OC(C)=O [compound 5]
change of RSK2 IC50 in comparison to the 5″-n-propyl analogue 3 [4]: increased the IC50, but this difference was not statistically significant

Structure (SMILES): CC1OC(Oc2c(-c3ccc(O)cc3)oc3cc(O)cc(O)c3c2=O)C(O)C(O)C1O (centres unmarked) [deacetylated SL0101]
potency for RSK inhibition, fold less potent than SL0101 (1) [5]: ~ 10 fold

change of RSK2 IC50 in comparison to the 5″-n-propyl analogue 3 [4]: did not alter the IC50
Structure (SMILES): CCC[C@@H]1O[C@@H](Oc2c(-c3ccc(O)cc3)oc3cc(O)cc(O)c3c2=O)[C@H](OC(C)=O)[C@H](O)[C@H]1OC(C)=O [compound 6]
